Assay outcomes as filed in PubChem.
This is a sample that favours compounds with a hit; in the whole collection about 3.4% have one here.
LANA-H2A inh – blocks KSHV LANA binding to histone H2A/H2B; cell-free LANA-H2A/H2B peptide, fluorescence polarization; inhibition, % (concentration not given with the values); 320,000 compounds, 0.6% hits; AID 2629; in the data active means inhibition mostly above about 10%, no sharp cut-off; inactive means mostly below about 6.7%
Target sequence (Q9QR71 whole entry, looked up): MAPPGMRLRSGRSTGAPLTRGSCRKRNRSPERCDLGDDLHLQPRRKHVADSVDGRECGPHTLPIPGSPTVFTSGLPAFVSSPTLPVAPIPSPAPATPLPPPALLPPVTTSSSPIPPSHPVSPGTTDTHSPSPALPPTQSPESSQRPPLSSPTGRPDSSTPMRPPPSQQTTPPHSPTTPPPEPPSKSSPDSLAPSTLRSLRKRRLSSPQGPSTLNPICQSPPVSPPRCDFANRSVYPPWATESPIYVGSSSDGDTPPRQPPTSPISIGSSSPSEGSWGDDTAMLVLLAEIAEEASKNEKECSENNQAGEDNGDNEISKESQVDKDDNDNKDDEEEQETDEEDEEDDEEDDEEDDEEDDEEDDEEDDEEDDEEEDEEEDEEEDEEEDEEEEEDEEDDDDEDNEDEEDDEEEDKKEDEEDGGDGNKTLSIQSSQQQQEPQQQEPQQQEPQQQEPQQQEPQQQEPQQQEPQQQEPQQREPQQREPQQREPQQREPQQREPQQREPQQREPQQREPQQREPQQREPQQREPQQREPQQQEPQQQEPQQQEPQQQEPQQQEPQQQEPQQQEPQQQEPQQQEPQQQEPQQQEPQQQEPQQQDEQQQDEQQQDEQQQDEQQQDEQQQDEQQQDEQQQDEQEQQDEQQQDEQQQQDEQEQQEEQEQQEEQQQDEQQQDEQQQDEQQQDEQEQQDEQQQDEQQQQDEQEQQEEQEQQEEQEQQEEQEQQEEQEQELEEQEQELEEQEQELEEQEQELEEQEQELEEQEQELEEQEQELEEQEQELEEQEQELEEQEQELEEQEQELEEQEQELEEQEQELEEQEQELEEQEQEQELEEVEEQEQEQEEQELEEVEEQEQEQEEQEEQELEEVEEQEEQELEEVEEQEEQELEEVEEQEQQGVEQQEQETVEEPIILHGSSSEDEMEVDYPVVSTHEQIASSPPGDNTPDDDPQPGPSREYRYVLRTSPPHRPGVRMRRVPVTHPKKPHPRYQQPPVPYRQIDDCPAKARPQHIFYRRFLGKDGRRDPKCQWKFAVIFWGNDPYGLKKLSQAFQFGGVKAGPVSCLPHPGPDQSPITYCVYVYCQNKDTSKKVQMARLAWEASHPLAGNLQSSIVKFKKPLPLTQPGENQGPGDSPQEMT
TAAR1 antagonist – antagonists of human TAAR1. 360,000 compounds, 1.5% hits. CHO RD-HGA16 TAAR1, Fluo-8 calcium fluorescence, antagonist. inhibition, % at 3 µM;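 active means inhibition above a per-plate cutoff, the mean inhibition of test compounds on that plate plus 3 SD, cut at about 49% in these data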;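 further: 0% = DMSO plus EC80 beta-PEA response and 100% = DMSO alone without agonist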
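System: CHO RD-HGA16 cells bearing hTAAR1. Reagent: EC80 β-phenethylamine stimulus. Schedule: seeding 17-24 h prior, 75-min 37 °C, 30-min RT dye loading. Signal: Fluo-8 intracellular calcium dye fluorescence, real-time kinetic reads. Read-out: % inhibition from peak post-agonist over basal fluorescence ratio. Benchmarks: vehicle wells and EC80 agonist wells. Replicates: n of 1.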
GPR7 antag – antagonists of human GPR7 (neuropeptides B/W receptor 1) | AID 1861 | 290,000 compounds, 1.1% hits | P48145 | inhibition, % at 4.4 µM | GPR7-expressing cells, fluorescence antagonist assay; in the data active means inhibition above about 16%, passing the limit was not always enough;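 further: cells stimulated with the agonist NPW; 0% = agonist with vehicle and 100% = vehicle without agonist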
TRPML3 agonist – activates the human TRPML3 channel; Q8TDD5; HEK293 TRPML3-YFP, Fluo-8 calcium fluorescence; 100% = the carbachol control signal; activation, % at 3 µM; 220,000 compounds, 0.29% hits;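 active means activation above its plate's cutoff, the mean activation of the plate's test wells plus 3 SD, cut at about 12% in these data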;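 further: 0% = DMSO only wells and 100% = carbachol wells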
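system = HEK293 cells stably carrying human TRPML3-YFP | doses = one concentration, 3 µM nominal, 0.3% DMSO | timing = dye loading 1 h 37 °C then 30 min ambient, 125 s read | detection = Fluo-8 calcium dye fluorescence, ex 470-495, em 515-575 nm | benchmarks = high control carbachol 87 µM, low control DMSO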
TAAR1 agonist – agonists of human TAAR1. CHO RD-HGA16 TAAR1, Fluo-8 calcium fluorescence; vehicle wells 0%, saturating PEA agonist 100%. activation, % at 3 µM. 360,000 compounds, 0.99% hits. AID 624467;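 active means activation above the mean activation of all test compounds in the run plus 3 SD, cut at about 38% in these data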
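Assay system: CHO-derived RD-HGA16 cells with stable Gα16 and human TAAR1; timing: 17-24 h seeding, 75 min 37 °C dye, 30 min RT; read-out: % activation from peak over basal fluorescence ratio, DMSO-to-PEA scaled; measured by: kinetic Fluo-8 calcium fluorescence; benchmarks: low control DMSO, high control PEA (EC100); doses: 3 µM single concentration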
zfTRPN1 agonist – agonists of zebrafish TRPN1 channel | HEK293 zebrafish TRPN1-YFP, Fluo-8 calcium fluorescence; 100% = response to 87 µM carbachol | activation, % at 3 µM | 220,000 compounds, 0.18% hits | AID 1424;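 active means activation above its plate's cutoff, the mean activation of test wells on that plate plus 3 SD, cut at about 19% in these data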;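 further: 0% = DMSO alone and 100% = 87 µM carbachol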
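Material: zebrafish TRPN1-YFP in HEK293 cells. Doses: one dose of 3 µM, 0.3% DMSO. Incubation: dye 1 h 37 °C plus 30 min RT. Measured by: intracellular calcium fluorescence with Fluo-8.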
nonsel antag count – counter-screen for TAAR1 antagonists: nonselective antagonists. inhibition, % at 3 µM. shares compounds with TAAR1 antagonist. counterscreen cell line, calcium fluorescence, antagonist mode. 2,400 compounds, 77% hits. AID 651780; in the data active means inhibition above about 22%;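 further: CHO-Ga16 host cells stimulated with ATP at an EC80 level; 0% = agonist EC80 plus vehicle and 100% = vehicle without agonist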
TAAR1 antag conf – human TAAR1 antagonism, confirmed | 2,400 compounds, 40% hits | TAAR1-expressing cells, fluorescence antagonist read-out | AID 651785 | shares compounds with TAAR1 antagonist | inhibition, % at 3 µM; in the data active means inhibition above about 49%;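 further: CHO-Ga16 host cells challenged with agonist PEA near its EC80; 0% = agonist at EC80 plus vehicle and 100% = vehicle with no agonist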
Ga16 ag counter-1 – nonselective Ga16 agonism, counter-screen; shares compounds with TAAR1 antagonist; Ga16-expressing cells, calcium fluorescence, agonist counterscreen; activation, % at 3 µM; 2,400 compounds, 18% hits; in the data active means activation above about 12%;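 further: 0% = vehicle wells and 100% = saturating stimulus response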
TAAR1 ag count – counter-screen for human TAAR1 antagonists: TAAR1 agonists. activation, % at 3 µM. 2,400 compounds, 2% hits. hTAAR1 cell line, fluorescence activation, agonist mode. AID 651955. shares compounds with TAAR1 antagonist; in the data active means activation above about 37%;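 further: CHO cells stably expressing TAAR1 with calcium dye readout; 0% = DMSO vehicle and 100% = full agonist response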
TAAR1 ag confirm – human TAAR1 agonism, confirmed. shares compounds with TAAR1 agonist. CHO RD-HGA16 TAAR1, Fluo-8 calcium fluorescence; scaled: DMSO 0%, maximal phenethylamine 100%. activation, % at 3 µM. 2,400 compounds, 82% hits. AID 651783;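 active means activation above a cutoff set at the run's mean compound activation plus 3 SD, cut at about 39% in these data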
Ga16 ag counter-2 – nonselective agonism, TAAR1 counter-screen | shares compounds with TAAR1 agonist | CHO-Ga16 parental, Fluo-8 calcium fluorescence; normalized to maximal ATP response, DMSO zero | activation, % at 3 µM | 2,400 compounds, 50% hits | AID 651787;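 active means activation above the run cutoff, the mean activation over all tested wells plus 3 SD, cut at about 12% in these data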;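 further: 0% = DMSO wells and 100% = maximal ATP response on the peak over basal ratio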
TAAR1 desens – counter-screen for human TAAR1 agonists: agonists that desensitize TAAR1. CHO RD-HGA16 hTAAR1, Fluo-8 calcium, beta-PEA response inhibition. inhibition, % at 3 µM. shares compounds with TAAR1 agonist. AID 651951. 2,400 compounds, 46% hits;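 active means inhibition above the run cutoff, the mean inhibition of all test compounds plus 3 SD, cut at about 49% in these data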;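 further: beta-PEA stimulus applied at its EC80; loss of beta-PEA calcium signal after compound pretreatment read as receptor desensitization; 0% = DMSO with beta-PEA at EC80 and 100% = DMSO alone without agonist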
Ga16 antag count – nonselective Ga16 antagonism, counter-screen. inhibition, % at 3 µM. 2,400 compounds, 39% hits. CHO-Ga16 ATP-induced calcium, Fluo-8 fluorescence. shares compounds with TAAR1 agonist;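 active means inhibition above the plate's mean compound inhibition plus 3 SD, computed per plate, cut at about 22% in these data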;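 further: 0% = EC80 ATP with DMSO and 100% = DMSO wells without ATP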
* marks the source's active call; other numbers are inactive results; / = not tested or not shown.

SMILES	LANA-H2A inh	TAAR1 antagonist	GPR7 antag	TRPML3 agonist	TAAR1 agonist	zfTRPN1 agonist	TAAR1 ag confirm	Ga16 ag counter-2	TAAR1 desens	Ga16 antag count	others
C#CCN(C)Cc1ccccc1	-4	-11	-12	1	2	1	/	/	/	/
Cc1onc(-c2ccccc2)c1C(=O)NNC(=S)NC(=O)c1ccc(Cl)cc1Cl	-2	108*	-10	2	132*	7	149*	121*	107*	92*
COc1ccc(OCC(=O)Nc2c3c(nn2-c2ccccc2)CS(=O)(=O)C3)cc1	1	7	-4	/	2	/	/	/	/	/
NC(=O)CCn1nc(-c2ccc(Cl)cc2)c2ccccc2c1=O	-2	-4	-7	0	-1	0	/	/	/	/
CC(C)(c1ccccc1)c1ccc(OCCCN2CCNCC2)cc1	-1	3	-1	0	50*	-2	37	11	14	12
COc1cccc(NC(=O)N2CCc3ccccc3C2)c1	-4	-1	2	/	46*	/	53*	1	14	10
O=C1NCCN1CCNc1nc(NCc2ccccc2)nc2ccsc12	/	100*	/	/	89*	/	95*	66*	106*	93*
O=c1cnnc(Nc2ccc(Cl)c(C(F)(F)F)c2)[nH]1	-1	11	-11	1	24	0	/	/	/	/
O=C(Nc1cccn(Cc2ccccc2)c1=O)NC1CCCCC1	4	5	-2	1	43*	1	77*	40*	3	2
CN(C)CCCN(C(=O)c1ccc(S(=O)(=O)N2CCc3ccccc32)cc1)c1nc2ccc(F)cc2s1	6	42	8	/	51*	/	66*	36*	57*	41*
CCC(C)(C)n1nnnc1C(c1ccc(O)c(OC)c1)N1CCc2ccccc2C1 (centres undefined)	3	92*	0	-1	104*	0	106*	15*	100*	12
CCN(CC)c1nc2c(c(=O)n(C)c(=O)n2C)n1CCCc1ccccc1	0	-7	3	/	25	/	/	/	/	/
O=C(Nc1cccc(Cl)c1)c1nc[nH]c1C(=O)NCCCNC(=O)c1[nH]cnc1C(=O)Nc1cccc(Cl)c1	-2	20	/	/	4	/	/	/	/	/
COCCN(C(=O)Cc1cccs1)C(C(=O)NCc1ccc(OC)cc1)c1ccc(C(C)C)cc1 (centres undefined)	-4	64*	0	0	15	-1	/	/	/	/	nonsel antag count=29*;TAAR1 antag conf=54*;Ga16 ag counter-1=10;TAAR1 ag count=13
Cc1cccc(C(=O)CC(=O)c2cc(Cl)ccc2O)c1	0	/	-6	0	/	0	/	/	/	/
Cc1ccc(S(=O)(=O)N2c3ccccc3OC(C(=O)OC(C)(C)C)(C(=O)OC(C)(C)C)C2CC(=O)c2ccccc2)cc1 (centres undefined)	/	-22	/	/	-1	/	/	/	/	/
CN(C)CCNC(=O)c1coc(=O)c(Br)c1	1	15	-18	1	1	2	/	/	/	/
COc1cc(/C=C2\SC(=O)N(CCN)C2=O)ccc1OS(=O)(=O)c1cc(C)ccc1C	/	-3	13	0	54*	-1	72*	29*	57*	18
Cc1ccc(S(=O)(=O)N(C)c2ccc(C(=O)N(C)Cc3nc4ccccc4c(=O)[nH]3)cc2)cc1	/	8	/	/	4	/	/	/	/	/
O=C(N/N=C/c1ccc(F)cc1)c1c(O)c2ccccc2[nH]c1=O	3	-6	-6	1	6	1	/	/	/	/
C=CS(=O)(=O)N[C@@H](CSSC[C@H](NS(=O)(=O)C=C)C(=O)OC)C(=O)OC	/	-11	/	/	1	/	/	/	/	/
COc1cc(CNCCc2c[nH]c3ccccc23)ccc1OCc1ccc(F)cc1	1	50*	21*	3	60*	4	54*	30*	52*	49*
C/C(=N\NC(=O)c1nnn(-c2nonc2N)c1-c1ccccc1)c1ccco1	3	-19	-27	/	106*	/	120*	87*	27	1
Cc1ccccc1C(=O)N1[C@@H](C(C)C)COc2cc(Br)ccc2S1(=O)=O	/	18	/	/	0	/	/	/	/	/
CCn1nc(CC(=O)Nc2nnc(CC(=O)N3CCCCC3)s2)c2ccccc2c1=O	/	-2	1	0	1	0	/	/	/	/
CC(C)CC(N)c1csc(Nc2ccc(C(F)(F)F)cn2)n1 (centres undefined)	/	25	/	/	58*	/	54*	22*	31	26*
